Screening results as filed in PubChem.
Rows were chosen to be rich in hits. Some 4.1% of all compounds tested hit in one or more screens of this group.
ATG4B inhibitor = ATG4B (human) cysteine protease inhibition; Q9Y4P1; ATG4B cleavage of LC3-PLA2, NBD-HPC fluorescence, 1 h; inhibition, % at 8.33 µM; 340,000 tested, 0.51% active; AID 504462; in the data active = inhibition above about 40%
SMARCA2 activ = SMARCA2 function activation, primary screen. 370,000 tested, 1% active. AID 652017. activation, % at 9.1 µM. MG213 cells, MMTV-luciferase reporter, dexamethasone, overnight; in the data active = activation above about 7.8%;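 note: 0% = vehicle wells and 100% = reference activator wells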
MPTP block = inhibitors of mitochondrial permeability transition pore | isolated mouse mitochondria, Ca2+ swelling absorbance, 30 min | inhibition, % at 10 µM | 360,000 tested, 1.4% active;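 active = inhibition of 50% or more, scaled per plate between neutral and stimulator controls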;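 note: 0% = DMSO wells given calcium and 100% = 1 mM EGTA wells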
MC4R barr agon = activates human MC4R beta-arrestin recruitment; P32245; activation, % at 8.9 µM; U2OS MC4R beta-arrestin complementation, luminescence; percent of melanotan II response, DMSO zero; 360,000 tested, 0.98% active;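 active = activation above a per-plate cutoff, the mean activation of sample wells on that plate plus 3 SD, cut at about 8% in these data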
Target sequence (P32245 whole entry, looked up): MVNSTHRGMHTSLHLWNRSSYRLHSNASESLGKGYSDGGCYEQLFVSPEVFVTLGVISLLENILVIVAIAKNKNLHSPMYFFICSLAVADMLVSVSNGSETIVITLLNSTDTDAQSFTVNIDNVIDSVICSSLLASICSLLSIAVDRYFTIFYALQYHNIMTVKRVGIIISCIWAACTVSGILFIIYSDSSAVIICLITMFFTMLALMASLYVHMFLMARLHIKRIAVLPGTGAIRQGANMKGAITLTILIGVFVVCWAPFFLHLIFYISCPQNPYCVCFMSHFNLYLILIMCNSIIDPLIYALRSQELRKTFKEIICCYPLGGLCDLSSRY
MC4R antagonist = human MC4R antagonism in cAMP assay | MC4R-expressing cells, MTII-stimulated cAMP, LANCE TR-FRET | inhibition, % at 6.5 µM | 360,000 tested, 0.48% active | AID 540295;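 active = inhibition above its plate's cutoff, the mean of tested wells on that plate plus 3 SD, cut at about 29% in these data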;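 note: 0% = Melanotan II alone and 100% = Melanotan II plus saturating MCL0020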
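Material – human MC4R-expressing U2OS cells · Repeats – no replicates · Detection – TR-FRET with Eu-cAMP and labeled anti-cAMP, 671 nm · Times – compound 30 min, challenge 1 h, detection 1 h · Compound – single nominal compound dose of 6.5 µM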
SMARCA2 conf = confirmation of SMARCA2 (BRM) function activators. shares compounds with SMARCA2 activ. MG213 cells, MMTV-luciferase with dexamethasone, luminescence, overnight; MG213 cells expressing E1A, Rb sequestered; DMSO wells 0%, reference activator 100%. activation, % at 9.1 µM. 3,500 tested, 30% active. AID 652260;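 active = activation above its plate's cutoff, the mean activation of tested wells plus 3 SD, cut at about 7.9% in these data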
GAL4-VP16 Luc = GAL4-VP16 reporter activation counter-screen; activation, % at 9.1 µM; 3,500 tested, 41% active; AID 686939; HEK293 GAL4-VP16 pG5luc reporter, luciferase luminescence; scaled: DMSO wells 0%, SAHA wells 100%; shares compounds with SMARCA2 activ;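 active = activation above the solvent-only control well mean plus 3 SD, averaged across control plates, cut at about 5.2% in these data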
The depositor's hits bear a star; . = no result given; ! = not confirmed by another sample.

SMILES | ATG4B inhibitor | SMARCA2 activ | MPTP block | MC4R barr agon | MC4R antagonist | SMARCA2 conf | GAL4-VP16 Luc
CCCCCCC(=O)n1ccc2ccc(-c3ccc4ccn(Cc5ccc(OC)cc5)c4c3)cc21 | . | -0.5 | . | . | . | . | .
CC(C1=CCCCC1)c1cnn(C)c1 (stereo unspecified) | . | 9.4* | . | . | . | -0.7 | -0.8
COc1cccc(C(=O)Nc2nnc(-c3ccc(OC)cc3OC)s2)c1 | 1.5 | -1.2 | 0.3 | 0.9 | 9.8 | . | .
Cc1ccc(C(=O)O/N=C(\N)Cc2cccs2)cc1[N+](=O)[O-] | -0.9 | 8.2* | -1.0 | -3.8 | 2.0 | 2.6 | 2.6
CCN(CC(=O)Nc1cccc(OC)c1)C(=O)c1ccc(C)s1 | -4.6 | 8.2* | 1.8 | 2.4 | 9.1 | 1.1 | 2.6
CCCCNC(=O)C1(C)CCCCN1Cc1ccc2ccccc2c1 (stereo unspecified) | . | -0.9 | -0.9 | 1.7 | 9.8 | . | .
O=C(CCSc1ccc(Cl)cc1)N1CCN(c2ccc(O)cc2)CC1 | 22.3 | -2.3 | 4.6 | 0.0 | -1.1 | . | .
CC(=O)c1cccc(NC(=S)NCc2ccccc2)c1 | 12.2 | 4.1 | 0.2 | -1.2 | 6.6 | . | .
COc1ccc(OC)c(N=c2oc3c(OC)cccc3cc2C(=O)NCc2ccco2)c1 | -4.8 | 1.3 | 2.0 | -2.2 | 7.5 | . | .
O=C(O)c1ccc(N/N=C/C=C/c2ccccc2)cc1 | -7.2 | 8.0* | 1.0 | -2.0 | -6.8 | 4.3 | 17.0*
CS(=O)(=O)c1ccccc1C(=O)Nc1cc(Cl)ccc1-n1cncn1 | -0.3 | -1.9 | -0.7 | -1.9 | 3.8 | . | .
COc1ccc(-n2c(CN3CCOCC3)nc3ccc([N+](=O)[O-])cc3c2=O)c(OC)c1 | -6.4 | -1.7 | 0.9 | -1.3 | 5.0 | . | .
Cc1cc(-c2nnc(SCC(=O)Nc3nc(-c4ccccc4)cs3)o2)no1 | -16.4 | 3.2 | 1.0 | 2.6 | -0.4 | . | .
CCNC(=O)N(C)[C@H]1C[C@H]2c3[nH]c4c(-c5cccc(C)c5)cccc4c3CCN2C[C@H]1[C@H](C)O | . | -4.7 | . | . | . | . | .
CC1=NN(Cc2ccccc2)C(=O)C1 | 0.7 | 10.2* | 0.7 | -4.8 | 5.3 | -4.2 | 1.4
CCOC(=O)C1(Cc2cccc(OC)c2)CCCN(C(=O)CCc2cccnc2)C1 (stereo unspecified) | 2.6 | 9.3* | 2.2 | -2.6 | -10.1 | 6.7 | 7.9*
O=C(NC1=NCCS1)c1cccc(Br)c1 | -9.8 | 11.8* | -0.2 | 0.8 | -3.8 | 16.8* | 7.0*
O=S1(=O)c2ccc(Br)cc2OC[C@H](c2ccccc2)N1Cc1ccccc1 | . | -0.2 | . | . | . | . | .
COC(=O)[C@]12C[C@H](CC(=O)NCc3ccc(C)o3)C(=O)N(CCc3ccc(OC)c(OC)c3)C1=C[C@H](C(C)C)O[C@@H]2C1CC1 | . | -0.9 | . | . | . | . | .
CCN1CCN(c2ccc(S(=O)(=O)N3CCCCC3)cc2NC(=O)/C=C/c2ccc([N+](=O)[O-])cc2)CC1 | -7.2 | 14.8* | -0.7 | -0.8 | 2.5 | 23.1* | 0.3
O=c1c2ccccc2nc2c3ccccc3c(NCCN3CCOCC3)nn12 | . | 33.2* | . | . | . | 44.7* | 0.1
O=C(CCn1nnc(-c2cccs2)n1)N1CCCCC1 | . | 9.0* | . | . | . | 3.3 | -1.1
CC(C)C(=O)N[C@H]1[C@H](O)CCC[C@@]12C(=O)N(Cc1ccccc1)c1ccccc12 | . | 2.5 | . | . | . | . | .
COC(=O)C1CN(Cc2ccc(C)cc2)CCS(=O)(=O)N1Cc1cn(Cc2ccc(Cl)cc2)nn1 (stereo unspecified) | . | -4.0 | . | . | . | . | .
C[C@@H]1O[C@@H](OC[C@H]2O[C@@H](Oc3c(-c4ccc(O)c(O)c4)oc4cc(O)cc(O)c4c3=O)[C@H](O)[C@@H](O)[C@@H]2O)[C@H](O)[C@H](O)[C@H]1O | 5.1 | 8.2* | 0.5 | -0.6 | -7.9 | 0.3 | 1.8
Cc1nn(C)c(C)c1CNC(=O)Nc1ccc(Cl)cc1 | 2.2 | 9.5* | 1.9 | 1.8 | 11.3 | 1.2 | 6.4*
